Source: PubChem BioAssay (several laboratories)
E coli WT exp – growth inhibitors of wild-type E. coli, primary screen, strain BW25113, expanded library, OD600; OD600 absorbance; growth inhibition, % at 100 µM; 98,000 tested, 0.15% active;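 active = growth inhibition above about 50% at one test dose, limit read from the data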;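 also: growth measured after 20 h incubation at 37 °C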
PLAP activator – PLAP enzyme activators, biochemical, luminescence, HTS; Alkaline phosphatase, placental type (Homo sapiens), P05187; purified PLAP enzyme, luminescent substrate read-out; active compounds read high; activation fold at 20 µM; 96,000 tested, 1.2% active; in the data active = activation fold above about 2
Target sequence (P05187 whole entry, looked up): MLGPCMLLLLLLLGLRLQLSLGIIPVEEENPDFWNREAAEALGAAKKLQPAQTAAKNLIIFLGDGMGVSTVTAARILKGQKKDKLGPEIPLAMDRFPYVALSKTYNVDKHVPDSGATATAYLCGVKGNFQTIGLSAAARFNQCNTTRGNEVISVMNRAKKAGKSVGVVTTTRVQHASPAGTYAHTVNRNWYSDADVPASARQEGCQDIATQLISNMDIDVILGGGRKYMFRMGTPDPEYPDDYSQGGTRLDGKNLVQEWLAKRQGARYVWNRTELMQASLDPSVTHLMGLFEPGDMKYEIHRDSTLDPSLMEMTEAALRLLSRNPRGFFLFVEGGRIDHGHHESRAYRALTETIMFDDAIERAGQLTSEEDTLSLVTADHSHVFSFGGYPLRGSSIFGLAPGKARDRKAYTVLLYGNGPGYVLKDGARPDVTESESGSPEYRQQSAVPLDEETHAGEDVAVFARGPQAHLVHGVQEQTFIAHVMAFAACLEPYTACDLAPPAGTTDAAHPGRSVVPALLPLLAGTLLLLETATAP
tolC growth inh – growth inhibitors of E. coli tolC mutant, primary screen, strain BW25113 ΔtolC::kan, 384-well; OD615; growth inhibition, % at 10 µM (by protocol); 65,000 tested, 2.2% active; AID 573, 2007;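 active = growth inhibition at or above a cutoff equal to the mean over every tested compound plus 3 SD, cut at about 60% in these data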;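 also: growth measured after 20 h incubation at 37 °C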
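Test system: E. coli BW25113 ΔtolC::kan bacteria | Medium: Kanamycin-containing LB broth (50 µg/mL) | Dosing: One dose of 10 µM final | Times: 20 h incubation with compound, 37 °C | Detection: Optical density read at 615 nm | Read-out basis: Percent growth inhibition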
PostGolgi yeast – phenotypic screen on post-Golgi transport, primary screen. post-Golgi transport phenotypic cell assay. 98,000 tested, 0.9% active. inhibition, % at 10 µM;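 also: yeast cells grown in 1536-well plates; yeast grown about 18 h at 30C before absorbance read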
PostGolgi ctrl – growth inhibition of yeast control strain, primary screen, counter-screen for post-Golgi transport modulator project | efflux-deficient yeast background strain, growth absorbance A615, 16 h | inhibition, % at 10 µM | 98,000 tested, 5% active | AID 738, 2007
Numbers without * were called inactive; / = no result given. Only some compounds are listed: those with a hit (about 7.2% of all), similar ones and a draw of the others. Rule as the data show it, unless noted: active = inhibition above about 30%; inactive = the rest.

SMILES | E coli WT exp | PLAP activator | tolC growth inh | PostGolgi yeast | PostGolgi ctrl
CN(C)CCCN1C(=O)C(=O)/C(=C(/O)c2ccc3c(c2)OCCO3)C1c1ccccn1 (centres undefined) | / | / | -5.0 | / | /
Cc1ccc(CN(CC(=O)NCCc2ccccc2)C(=O)CCCC(=O)Nc2cc(C)on2)cc1 | 3.0 | 1.3 | 10.9 | 8.9 | 2.6
C/C(N)=C(/C#N)C(=O)CSc1nc2cc(Cl)ccc2s1 | -2.0 | 1.2 | 20.7 | -12.3 | 44.3*
CC1CN(c2nc3c(c(=O)n(Cc4ccc(Cl)c(Cl)c4)c(=O)n3C)n2C)CC(C)O1 (centres undefined) | -1.0 | 1.6 | 86.8* | 5.8 | 27.9
COc1cccc(-c2cc(C(F)(F)F)nc(N3CCOCC3)n2)c1 | -2.0 | 1 | 67.6* | 9.3 | 19.5
Cc1cccc(C(=O)O/N=C(\N)c2ccc(Br)cc2)c1 | -8.0 | 1 | / | -0.2 | 3.3
CCOC(=O)c1[nH]c(=O)[nH]c1CSc1nc(C)cc(C)n1 | -3.0 | 2.2* | -0.3 | -5.4 | -11.1
CCOc1cc(-c2cc(-c3ccc(C)cc3)nc(N)c2C#N)ccc1O | 2.0 | 1.4 | / | -3.5 | 5.9
CC(C)Sc1nc(NCc2ccco2)c2c3c(sc2n1)COC(C)(C)C3 | 3.0 | 1.7 | 64.6* | -2.8 | 20.4
CC1=NNC(=O)/C1=C\c1cn(-c2ccccc2)nc1-c1ccc(Cl)cc1 | -4.0 | 1.1 | / | 108.6* | 98.0*
COc1ccc(Cl)cc1NC(=O)c1cccnc1 | 3.0 | 0.9 | -8.8 | 23.0 | 4.2
CC(/C=C/c1cccs1)=C\C(=O)O | -16.0 | 1.1 | / | -8.7 | 32.1*
CCOC(=O)C1=C(C)NC(SCC(=O)Nc2nc(C)cs2)=C(C#N)C1c1cccs1 (centres undefined) | -9.0 | 1.5 | 56.5 | 3.9 | 16.6
O=C1NC(c2ccccc2)=C(c2nc3ccccc3s2)C(c2ccc(F)cc2)N1 (centres undefined) | -3.0 | 1 | / | 0.0 | 41.1*
CCC(=O)Nc1ccccc1Nc1cc(C#N)c(C#N)cc1[N+](=O)[O-] | / | 1 | / | / | /
Cc1cccc(Cc2c(C)nc3c(C(=O)NCc4ccco4)cnn3c2C)c1 | 7.0 | 1 | 75.2* | 3.1 | 33.2*
CC(OC(=O)c1ccc2ccccc2n1)C(=O)Nc1ccc(N2CCOCC2)cc1 (centres undefined) | -3.0 | 0.8 | -7.4 | 3.5 | 31.3*
Cn1c(=O)n(CCCOc2ccc(Cl)cc2)c2ccccc21 | 9.0 | 1.5 | 62.4* | 5.3 | 49.1*
COC(=O)CCC(=O)NC(=S)Nc1cc(Cl)ccc1Cl | -6.0 | 0.9 | / | 7.3 | 2.7
COc1cc(C2C(C#N)=C(N)Oc3n[nH]c(C)c32)cc2c1OCO2 (centres undefined) | 6.0 | 2* | -9.4 | 3.1 | -1.2
Cn1c2ccc(F)cc2c2ncn(CCN3CCOCC3)c(=O)c21 | 3.0 | 1.7 | -6.9 | 32.9* | 20.1
O=C(NCc1ccccc1)c1c(F)c(F)c(F)c(F)c1F | -2.0 | 1.2 | 5.2 | 4.1 | -8.0
CC(=O)Nc1ccc(S(=O)(=O)N(Cc2ccco2)CC2CCCO2)cc1 (centres undefined) | 0.0 | 1.4 | -5.9 | 3.3 | 4.8
Clc1cc(Sc2ccc(Br)cc2)nnc1-c1ccccc1 | -16.0 | 1 | / | -8.2 | 65.1*
COCCn1c(SCC(=O)Nc2cc(C)cc(C)c2)nnc1C(C)C | -2.0 | 1.4 | -6.5 | -3.8 | 30.0*
SMILES | E coli WT exp | PLAP activator | tolC growth inh | PostGolgi yeast | PostGolgi ctrl
Cc1nnsc1C(=O)NNS(=O)(=O)c1ccccc1 | 7.0 | 1.1 | / | 1.6 | 37.7*
CCC1SC2=NC(C)=C(C(=O)OCCOC)C(c3ccc(C(=O)OC)cc3)N2C1=O (centres undefined) | 6.0 | 1.5 | 14.6 | 1.5 | -3.5
O=C(CSc1nc2ccccc2c(=O)n1C1CC1)NCc1ccccc1 | -12.0 | 0.9 | 13.4 | 1.9 | 36.5*
CCOC(=O)Cc1ccc(NS(=O)(=O)c2ccc(SC)cc2)cc1 | 2.0 | 1.5 | 69.9* | 13.3 | 16.4
CCc1nc(NCC2CCCO2)c2oc3ccccc3c2n1 (centres undefined) | 10.0 | 1.6 | 10.6 | -4.7 | -0.6
CCCc1cc(=O)[nH]c(SCC(=O)c2cc(C)n(C(C)COC)c2C)n1 (centres undefined) | -4.0 | / | 9.7 | -2.9 | 48.6*
CC1(C)CC(=O)C2=C(C1)OC(N)=C(C#N)C21C(=O)N2CCCc3cccc1c32 (centres undefined) | -2.0 | 1.1 | -5.3 | -6.0 | 33.9*
COc1ccccc1NC(=S)NNC(=O)c1nn(C)cc1Cl | 13.0 | 1.9 | / | -0.5 | 5.6
CN1CCN(c2ccc(Cl)cc2NC(=O)c2cccc(S(=O)(=O)N(C)C)c2)CC1 | -4.0 | 1.8 | -1.0 | -1.0 | 6.8
COC(=O)C1=C(NC(=O)c2ccc(C)cc2)CCS1 | 0.0 | 1 | / | 6.1 | 2.7
CCOC(=O)c1ccc(NS(=O)(=O)N2CCCCCC2)cc1 | 12.0 | 1.1 | 35.1 | -2.8 | -0.8
